The values that follow come from ChEMBL document CHEMBL5104186, “Structure-Activity Relationship and Neuroprotective Activity of 1,5-Dihydro-2H-naphtho[1,2-b][1,4]diazepine-2,4(3H)-diones as P2X4 Receptor Antagonists” (J Med Chem, 2022).

Series [1] has as its target T1, P2X purinoceptor 1 (Homo sapiens) (UniProt P51575).
T1 sequence (whole entry): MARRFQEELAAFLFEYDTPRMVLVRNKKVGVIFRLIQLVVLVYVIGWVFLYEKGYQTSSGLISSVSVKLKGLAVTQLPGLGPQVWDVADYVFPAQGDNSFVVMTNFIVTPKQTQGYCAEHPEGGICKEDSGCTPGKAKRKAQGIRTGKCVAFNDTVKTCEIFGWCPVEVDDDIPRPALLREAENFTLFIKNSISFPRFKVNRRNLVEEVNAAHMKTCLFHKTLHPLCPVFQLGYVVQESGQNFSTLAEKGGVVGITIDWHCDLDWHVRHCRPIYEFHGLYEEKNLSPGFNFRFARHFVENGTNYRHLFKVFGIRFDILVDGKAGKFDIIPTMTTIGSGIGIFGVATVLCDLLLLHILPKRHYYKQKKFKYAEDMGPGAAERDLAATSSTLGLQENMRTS
Put plainly: Antagonist activity at human P2X1R transfected in CHO-K1 cells at 30 uM preincubated for 30 mins followed by alpha,beta-meATP addition by […] based assay relative to control. The class given is cell-based. The arrangement: scale not given: the % may be the effect or the level left.

For series [2], the target named is P2X2/P2X3 heterotrimeric receptor (Homo sapiens) (UniProt Q9UBL9+P56373). The experiment in a line: Antagonist activity at human P2X2/3R transfected in CHO-K1 cells at 30 uM preincubated for 30 mins followed by alpha,beta-meATP addition by fluorescence based assay relative to control. Also noted: scale not given: the % may be the effect or the level left. In kind it is cell-based.

The target of series [3] is T2, P2X purinoceptor 4 (Homo sapiens) (UniProt Q99571).
T2 sequence (whole entry): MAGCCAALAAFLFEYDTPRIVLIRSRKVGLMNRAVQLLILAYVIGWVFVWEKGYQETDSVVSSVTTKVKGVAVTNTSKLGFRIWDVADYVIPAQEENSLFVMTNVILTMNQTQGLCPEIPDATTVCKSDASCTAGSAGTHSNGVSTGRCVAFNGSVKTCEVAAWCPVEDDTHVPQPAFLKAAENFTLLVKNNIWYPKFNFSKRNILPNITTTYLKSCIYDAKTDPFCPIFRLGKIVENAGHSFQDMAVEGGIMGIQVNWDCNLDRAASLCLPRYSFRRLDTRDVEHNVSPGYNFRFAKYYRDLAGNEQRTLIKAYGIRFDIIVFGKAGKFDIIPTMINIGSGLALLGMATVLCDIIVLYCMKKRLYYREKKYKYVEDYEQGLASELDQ
Put plainly: Antagonist activity at human P2X4R transfected in HEK293 cells at 30 uM preincubated for 30 mins followed by CTP addition by fluorescence based assay relative to control. The class given is cell-based. Also noted: scale not given: the % may be the effect or the level left.

Series [4] concerns the target T3, P2X purinoceptor 3 (Homo sapiens) (UniProt P56373).
T3 sequence (whole entry): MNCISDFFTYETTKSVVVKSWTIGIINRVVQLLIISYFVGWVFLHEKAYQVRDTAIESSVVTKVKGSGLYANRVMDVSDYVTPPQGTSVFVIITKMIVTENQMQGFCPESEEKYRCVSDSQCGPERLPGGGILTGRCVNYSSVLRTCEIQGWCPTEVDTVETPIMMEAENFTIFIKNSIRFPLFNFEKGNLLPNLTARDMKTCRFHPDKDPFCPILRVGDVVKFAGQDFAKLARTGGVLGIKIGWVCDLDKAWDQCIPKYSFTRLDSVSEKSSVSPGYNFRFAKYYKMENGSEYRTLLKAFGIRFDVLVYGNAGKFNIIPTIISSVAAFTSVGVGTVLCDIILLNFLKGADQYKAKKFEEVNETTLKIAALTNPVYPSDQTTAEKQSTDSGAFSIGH
Put plainly: Antagonist activity at human P2X3R transfected in CHO-K1 cells at 30 uM preincubated for 30 mins followed by alpha,beta-meATP addition by fluorescence based assay relative to control. In kind it is cell-based. Also noted: scale not given: the % may be the effect or the level left.

For series [5], the target named is T4, P2X purinoceptor 4 (Homo sapiens, UniProt Q99571).
T4 sequence (Q99571 whole entry): T2 sequence (whole entry)
Put plainly: Antagonist activity at human P2X4R transfected in HEK293 cells preincubated for 30 mins followed by CTP addition by fluorescence based assay. In kind it is cell-based.

The subject of series [6] is MDM. Put plainly: Inhibition of ATP-induced calcium influx in human monocytes derived macrophages assessed as decrease in calcium altitude at 0.6 uM preincubated for 15 mins followed by ATP addition and measured upto 4 mins by laser scanning confocal microscopic analysis. In kind it is functional, cell-based. The settings on record: time <= 19.0 min. A digest of the protocol:
(§1)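 Monocytes matured into macrophages with GM-CSF (5 ng/mL) for 5–7 days, then seeded 10^4 cells/dish for ≥24 h. Calbryte 590 AM loaded for 60 min in HBSS/HEPES. Cells pretreated 15 min with 0–3 μM compound, then 50 μM ATP added; confocal images taken every 6 s for up to 4 min. Read-out is peak cytosolic Ca2+ amplitude (F/F0). Mean ± SEM; ANOVA with Tukey.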

The subject of series [7] is Mus musculus. The experiment in a line: Neuroprotective activity in Wild type C57B/6 mouse model of middle cerebral artery occlusion assessed as reduction in infract damage at […] administered for 3 days by TTC staining based assay. The note with it: time 3.0 day. In kind it is functional, organism-based.
A short description of series [8]: Effect on locomotor activity in C57B/6 mouse model of middle cerebral artery occlusion at 1.5 to 3 mg/kg/day measured over 4 weeks after stroke by open field test. In kind it is toxicity, organism-based. The note with it: in vivo, 672 h, dose 1.5-3 mg/kg/day. The procedure, abridged: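 C57B/6 mice underwent MCAO and received a subcutaneous Alzet minipump (vehicle 1× PBS) at reperfusion, delivering compound for 3 days. Open-field test: 10 min exploration of a 16″ acrylic box at several time points; total beam breaks recorded. Mean ± S.D.; n = 8–15/group, both sexes.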

The subject of series [9] is Mus musculus. The experiment in a line: Neuroprotective activity in Wild type C57B/6 mouse model of middle cerebral artery occlusion assessed as reduction in cortical infract volume at […] administered for 3 days. The settings on record: time 3.0 day. The class given is functional, organism-based.
In series [10] the test system is Mus musculus. The experiment in a line: Neuroprotective activity in Wild type C57B/6 mouse model of middle cerebral artery occlusion assessed as reduction in hemispheric infract size at 0.5 to 3 mg/kg/day administered for 3 days. The class given is functional, organism-based. The settings on record: dose 0.5-3 mg/kg/day, time 3.0 day. The procedure, abridged: (§2)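 C57B/6 mice (8–12-week-old males; 12–13-month-old mice in one study) underwent MCAO (filament, laser Doppler confirmation, 37 °C). At reperfusion a subcutaneous Alzet pump was implanted, giving 0.5–3.0 or 5.0 mg/kg/day for 3 days; vehicle was PBS. At day 3, TTC-stained coronal sections were scored blind, with edema-corrected (Swanson) infarct volume as % of contralateral. Mean ± S.D.; n = 5–6.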

In series [11] the test system is MDM. The experiment in a line: Inhibition of ATP-induced calcium influx in human monocytes derived macrophages preincubated for 15 mins followed by ATP addition and measured upto 4 mins by laser scanning confocal microscopic analysis. In kind it is functional, cell-based. The settings on record: dose 0.6-3 µM, time <= 19.0 min, DDE = dose-dependent effect. The procedure, abridged:
as §1

Series [12] concerns the target T5, 5-hydroxytryptamine receptor 2C (Homo sapiens, UniProt P28335).
T5 sequence (P28335 whole entry): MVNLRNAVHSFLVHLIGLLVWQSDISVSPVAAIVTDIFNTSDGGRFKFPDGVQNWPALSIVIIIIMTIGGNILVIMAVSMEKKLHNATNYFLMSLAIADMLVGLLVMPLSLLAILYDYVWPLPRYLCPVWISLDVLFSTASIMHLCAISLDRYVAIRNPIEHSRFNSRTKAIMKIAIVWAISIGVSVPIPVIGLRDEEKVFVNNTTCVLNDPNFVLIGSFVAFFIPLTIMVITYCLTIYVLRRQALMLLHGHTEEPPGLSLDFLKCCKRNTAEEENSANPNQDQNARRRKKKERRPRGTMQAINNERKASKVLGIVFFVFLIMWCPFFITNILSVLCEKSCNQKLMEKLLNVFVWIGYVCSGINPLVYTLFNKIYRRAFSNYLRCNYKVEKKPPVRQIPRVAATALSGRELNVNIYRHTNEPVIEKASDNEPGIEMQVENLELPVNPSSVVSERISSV
The experiment in a line: Binding affinity to human 5HT2C serotonin receptor. A digest of the protocol:
(§3)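 Off-target radioligand binding was run by the NIMH Psychoactive Drug Screening Program across 45 receptors, channels and transporters. Ki in nM, given as mean ± SEM.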

In series [13] the test system is Mus musculus. Put plainly: Improvement in learning and memory in C57B/6 mouse model of middle cerebral artery occlusion at 3 mg/kg measured after 4 weeks post stroke by NORT. The class given is functional, organism-based. The procedure, abridged: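 Middle-aged C57B/6 mice (both sexes) underwent MCAO and received a 3-day subcutaneous minipump infusion from reperfusion (vehicle PBS). NORT was run 4 weeks post-stroke: 1 h acclimatisation, 10 min habituation, 10 min trial with two identical objects, then a test 24 h later with one novel object. Discrimination index = (TN − TF)/(TN + TF). One-way ANOVA with Tukey; n = 5–11/group.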

Series [14] concerns Mus musculus. The experiment in a line: Neuroprotective activity in Wild type C57B/6 mouse model of middle cerebral artery occlusion assessed as reduction in tissue atrophy at […] administered for 3 days measured after 35 days by CV staining based assay. The class given is functional, organism-based. The settings on record: time 3.0 day.
Series [15] deals with D(3) dopamine receptor (Homo sapiens, UniProt P35462). The experiment in a line: Binding affinity to human D3 dopamine receptor. The procedure, abridged:
as §3

The subject of series [16] is Mus musculus. Put plainly: Neuroprotective activity in Wild type C57B/6 mouse model of middle cerebral artery occlusion assessed as reduction in hemispheric infract size at 5 mg/kg/day administered for 3 days. In kind it is functional, organism-based. The settings on record: time 3.0 day. A digest of the protocol: as §2

Active and inactive are the calls of the source. No cut-off for these calls is given here.

D(3) dopamine receptor, sequence (P35462 whole entry): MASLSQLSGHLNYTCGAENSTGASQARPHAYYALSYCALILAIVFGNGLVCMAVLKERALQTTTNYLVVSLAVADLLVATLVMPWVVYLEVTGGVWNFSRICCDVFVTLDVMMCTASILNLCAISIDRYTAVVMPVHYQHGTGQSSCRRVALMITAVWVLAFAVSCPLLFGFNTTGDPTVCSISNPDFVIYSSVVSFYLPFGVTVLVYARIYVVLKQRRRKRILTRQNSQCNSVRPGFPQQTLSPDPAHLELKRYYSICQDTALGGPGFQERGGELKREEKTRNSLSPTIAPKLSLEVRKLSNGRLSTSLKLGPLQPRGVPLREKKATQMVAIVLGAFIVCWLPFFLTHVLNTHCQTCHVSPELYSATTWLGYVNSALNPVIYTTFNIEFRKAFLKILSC

As for `[N-]=[N+]=NCc1ccc2c(Br)cc3c(c2c1)NC(=O)CC(=O)N3c1cccc(-c2noc(=S)[nH]2)c1`, the Activity in series [1] is -13%; in series [2] it was -4%; in [3], 8%; in series [4] it was 15%.
As to `CC(=O)NCc1ccc2ccc3c(c2c1)NC(=O)CC(=O)N3c1cccc(-c2noc(=S)[nH]2)c1`, the Activity in series [1] is 26%; in series [2], -5%; in series [3], 16%; in series [4] it was 9%.
With `Cc1ccc2c(Br)cc3c(c2c1)NC(=O)CC(=O)N3c1cccc(-c2noc(=S)[nH]2)c1`, the Activity was -2% in series [1], -5% in [2] and 17% in [4]. The molecule also gave a 50% inhibitory concentration (IC50) in series [5] of 11.8 µM.
`CCc1cc2c(c3ccccc13)NC(=O)CC(=O)N2c1cccc(-c2noc(=S)[nH]2)c1`: the figures for the Activity in series [1], in [2] and in [4] were 6%, 10% and 6%, respectively.
On to `O=C1CC(=O)N(c2cccc(-c3noc(=S)[nH]3)c2)c2cc(-c3ccccc3)c3ccccc3c2N1`, for which the Activity in series [1] was found to be 14%; in series [2] it was 10%; in [4], 11%. For the same molecule, the concentration for half-maximal inhibition (IC50) in [5] was determined as 20.7 µM.
Take `[N-]=[N+]=NCc1ccc2ccc3c(c2c1)NC(=O)CC(=O)N3c1cccc(-c2noc(=S)[nH]2)c1`: the Activity turned out to be 8% in series [1], 4% in [2], 6% in series [3] and 13% in series [4].
In the case of `O=C1CC(=O)N(c2cccc(-c3noc(=S)[nH]3)n2)c2ccc3ccccc3c2N1`, the values for the Activity in [1], in series [2] and in series [4] were 31%, 15% and 17%, respectively.
Take `CCN(CC)CC.O=C1CC(=O)N(c2ccnc(-c3noc(=S)[nH]3)c2)c2ccc3ccccc3c2N1`: the inhibition entry in [6] was “Active”. The outcome in series [7], in series [9], in series [10], in [13] and in series [14] was Active. For the same molecule, the Activity result in series [8] is “Non-Toxic”. The inhibition entry in series [11] was “Dde”. Moreover, the Ki amounted to 0.006 µM in series [12] and 0.00077 µM in [15].
For the molecule `CCCCC#Cc1cc2c(c3ccccc13)NC(=O)CC(=O)N2c1cccc(-c2noc(=S)[nH]2)c1`, the Activity in series [1] amounted to 16%; in series [2], 1%; in series [3] it was 15%; in series [4], 18%.
In the case of `O=C1CC(=O)N(c2cncc(-c3noc(=S)[nH]3)c2)c2ccc3ccccc3c2N1`, the Activity in series [1] came to 15%; in [2] it was 25%; in [4] it was 6%.
As for `O=C1CC(=O)N(c2cc(-c3noc(=S)[nH]3)ccn2)c2ccc3ccccc3c2N1`, the Activity in series [1] was 18%; in [2], -6%; in series [4], 18%.
Turning to `[N-]=[N+]=NCc1ccc2c3c(ccc2c1)N(c1cccc(-c2noc(=S)[nH]2)c1)C(=O)CC(=O)N3`, the Activity was -5% in [1], 2% in [2] and 0% in series [4]. The midpoint of inhibition in series [5], the IC50, lay at 21.3 µM.
For `O=C1CC(=O)N(c2cccc(-c3noc(=S)[nH]3)c2)c2cc(C#Cc3cccnc3)c3ccccc3c2N1`, the Activity in series [1] came out at 9%; in series [2], 13%; in series [3], 34%; in [4] it was 9%.
In the case of `Cc1cc(-c2noc(=S)[nH]2)cc(N2C(=O)CC(=O)Nc3c2ccc2ccccc32)c1`, the Activity in [1] worked out at 16%; in series [2], 5%; in series [4] it was 12%.
Turning to `Cc1ccc2c3c(ccc2c1)N(c1cccc(-c2noc(=S)[nH]2)c1)C(=O)CC(=O)N3`, the result in [16] was Active.
In the case of `O=C1CC(=O)N(c2cccc(-c3noc(=S)[nH]3)c2)c2cc(C#Cc3ccccc3)c3ccccc3c2N1`, the Activity in series [1] is 14%; in [2] it was 5%; in series [3], -4%; in series [4], 7%.
Take `NCc1ccc2ccc3c(c2c1)NC(=O)CC(=O)N3c1cccc(-c2noc(=S)[nH]2)c1`: the Activity is 8% in [1], 0% in [2], 9% in [3] and 9% in [4].
